Results on 7 compounds are retold here after ChEMBL document CHEMBL4831479, “Discovery of Novel Thiophene-arylamide Derivatives as DprE1 Inhibitors with Potent Antimycobacterial Activities” (J Med Chem, 2021).

In brackets after ≈: the same amount, converted by molar mass.

What all share (format): functional
Common to all, as to details: variant bovis BCG, 168 h, time 7 day

Assay [1] concerns Mycobacterium tuberculosis. Put plainly: Antibacterial activity against Mycobacterium bovis BCG transfected with pMV261:Mt-dprE1 assessed as bacterial growth inhibition incubated for 7 days by resazurin assay. Put shortly:
(§1)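 M. bovis BCG Pasteur carrying pMV261 (constitutive expression) with Mt-dprE1, Mt-dprE2 or empty vector; MIC after 7 days' exposure to compound, viability read as endogenous reductase conversion of resazurin to resorufin. INH used as control.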

For assay [2], the system named is Mycobacterium tuberculosis. Put plainly: Antibacterial activity against Mycobacterium bovis BCG transfected with pMV261:Mt-dprE2 assessed as bacterial growth inhibition incubated for 7 days by resazurin assay. Put shortly:
as §1
A general note: The colour change of resazurin is a common sign of viable cells or microbes.

Assay [3] has as its system Mycobacterium tuberculosis. Put plainly: Antibacterial activity against wild type Mycobacterium bovis BCG assessed as bacterial growth inhibition incubated for 7 days by resazurin assay. Summed up: as §1

As for `CCOC(=O)NC(=O)c1ccsc1NC(=O)c1ccc(C(=O)N2CCCCC2)cc1`, the MIC in assay [1] is greater than 1.28 µg/mL; in assay [2] it was 0.32 µg/mL (≈ 0.745 µM); in assay [3], 0.32 µg/mL (≈ 0.745 µM).
Take `O=C(Nc1sccc1C(=O)Nc1nccc(C(F)(F)F)n1)c1ccc(C(=O)N2CCCCC2)cc1`: the minimal inhibitory concentration (MIC) was 12.8 µg/mL (≈ 25.4 µM) in assay [1], 1.6 µg/mL (≈ 3.18 µM) in assay [2] and 1.6 µg/mL (≈ 3.18 µM) in assay [3].
As to `COC(=O)NC(=O)c1ccsc1NC(=O)c1ccc(C(=O)N2CCCCC2)cc1`, the minimal inhibitory concentration (MIC) turned out to be 12.2 µg/mL (≈ 29.3 µM) in assay [1], 1.52 µg/mL (≈ 3.66 µM) in assay [2] and 0.76 µg/mL (≈ 1.83 µM) in assay [3].
With `CCOC(=O)NC(=O)c1ccsc1NC(=O)c1ccc(C(=O)N2CCCCC2)s1`, the minimal inhibitory concentration (MIC) in assay [1] was determined as 8.96 µg/mL (≈ 20.6 µM); in assay [2], 0.56 µg/mL (≈ 1.29 µM); in assay [3], 0.28 µg/mL (≈ 0.643 µM).
For the compound `COC(=O)NC(=O)c1ccsc1NC(=O)c1ccc(C(=O)N2CCCCC2)c(F)c1`, the MIC in assay [1] was greater than 1.98 µg/mL; in assay [2] it was 0.25 µg/mL (≈ 0.577 µM).
As to `CCOC(=O)NC(=O)c1ccsc1NC(=O)c1nc2ccccc2s1`, the MIC in assay [1] came out at 15.4 µg/mL (≈ 40.9 µM).
With `CCOC(=O)NC(=O)c1ccsc1NC(=O)c1ccc(C(=O)N2CCCCC2)c(F)c1`, the MIC was greater than 0.51 µg/mL in assay [1] and 0.064 µg/mL (≈ 0.143 µM) in assay [3].

Broadly, the MIC is the lowest concentration that inhibits growth of the organism.
